Experimental data: ChEMBL document CHEMBL1132214, “Synthesis, mode of action, and biological activities of rebeccamycin bromo derivatives” (J Med Chem, 1999)
pIC50: −log10 of the molar value. In brackets after ≈: the same amount, converted by molar mass.

What was measured:
P388 [1] = test: In vitro inhibitory concentration against murine P388 leukemia cell proliferation; format: functional, cell-based; details: Mus musculus
Summary of the method: (§1)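 Murine P388 leukemia cells, or the camptothecin-resistant P388CPT5 subline, exposed 96 h at 37 °C to a range of drug concentrations. Viability scored by neutral red staining. IC50 taken as the concentration giving 50% growth inhibition.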

[2] = target: T1, DNA topoisomerase 1 (Mus musculus) (UniProt Q04750)
T1 sequence (whole entry): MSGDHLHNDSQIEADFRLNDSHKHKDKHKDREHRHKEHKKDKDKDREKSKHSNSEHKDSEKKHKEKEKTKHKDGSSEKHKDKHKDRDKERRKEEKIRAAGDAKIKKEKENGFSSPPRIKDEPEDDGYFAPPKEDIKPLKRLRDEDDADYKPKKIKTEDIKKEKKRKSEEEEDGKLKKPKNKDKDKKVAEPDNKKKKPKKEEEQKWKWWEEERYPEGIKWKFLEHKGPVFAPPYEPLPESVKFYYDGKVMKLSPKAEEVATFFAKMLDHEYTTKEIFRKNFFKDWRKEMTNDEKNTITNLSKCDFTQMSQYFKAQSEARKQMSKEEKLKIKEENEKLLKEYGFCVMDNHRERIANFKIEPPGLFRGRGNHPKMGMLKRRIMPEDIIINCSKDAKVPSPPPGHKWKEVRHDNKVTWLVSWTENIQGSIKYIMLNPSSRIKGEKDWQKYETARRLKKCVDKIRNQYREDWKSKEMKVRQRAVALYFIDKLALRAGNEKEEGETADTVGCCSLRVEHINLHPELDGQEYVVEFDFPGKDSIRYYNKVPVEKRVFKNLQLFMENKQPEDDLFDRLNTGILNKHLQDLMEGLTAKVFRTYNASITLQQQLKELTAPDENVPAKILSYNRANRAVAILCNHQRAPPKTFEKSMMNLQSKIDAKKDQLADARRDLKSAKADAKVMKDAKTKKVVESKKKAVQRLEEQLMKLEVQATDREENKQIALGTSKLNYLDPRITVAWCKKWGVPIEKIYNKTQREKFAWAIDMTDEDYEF

P388CPT5 = test: In vitro inhibitory concentration against murine P388CPT5 leukemia cell proliferation; format: functional, cell-based; details: Mus musculus; summary of the method: as §1
[3] = (§2) Ratio of IC50 of p388 and p388CPT5 cell lines; format: functional
Summary of the method: (§3)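 Murine P388 leukaemia cells and camptothecin-resistant P388CPT5 cells were exposed to graded drug concentrations for 96 h at 37 °C. Viability was read by neutral red staining and the 50% growth-inhibitory concentration (IC50) taken for each line. The resistance ratio is IC50(P388CPT5)/IC50(P388).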

CEM-SS [4] = test: Selective Index of against HIV -I Lai infected CEM-SS cells.; format: functional, Homo sapiens
Summary of the method: (§4)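 CEM-SS cells kept at 37 °C, 5% CO2 in RPMI 1640 with 10% decomplemented FBS, infected with HIV-1 Lai. Antiviral IC50 from reverse transcriptase activity of virus particles released into the medium. Cytotoxicity (CC50) measured in parallel. Selectivity index = CC50/IC50.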

CEM-SS [5] = test: Compound was tested for anti-HIV activity in HIV -I Lai infected CEM-SS cells.; format: functional, cell-based; details: Homo sapiens; summary of the method: as §4
CEM-SS [6] = test: The cytotoxicity was evaluated in HIV -I Lai infected CEM-SS cells.; format: functional; details: Homo sapiens; summary of the method: as §4
P388 [7] = test: as §2; format: functional, Mus musculus; summary of the method: as §3
P388 [8] = test: Fraction change in percent is observed.; format: functional, Mus musculus
Summary of the method: (§5)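 Exponentially growing P388 cells (1.5 × 10^6 per mL) incubated with drug, usually 100 µM, for 30 min at 37 °C. Excitation 320 nm, emission 400–600 nm. Whole-cell spectrum read before centrifugation. Pellet spectrum read after one HBSS wash and resuspension in drug-free buffer. Intensities expressed relative to free rebeccamycin; fraction change is whole-cell versus free drug.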

P388 [9] = test: Compound was tested for drug bound to cell pellet (P388 leukemia) after centrifugation at 320 nm.; format: functional, Mus musculus; summary of the method: as §5
P388 [10] = test: Compound was tested for drug bound to whole cells (P388 leukemia) before centrifugation at 320 nm.; format: functional, Mus musculus; summary of the method: as §5
[11] = system: DNA topoisomerase 1 (Bos taurus); test: Compound was tested for anti microbial activity against topoisomerase I.
Bacillus cereus = test: Compound was tested for antimicrobial activity against a gram-positive bacterium Bacillus cereus; format: functional
Summary of the method: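 Bacillus cereus ATCC 14579 in Mueller-Hinton broth, pH 7.4, incubated 24 h at 27 °C. Compounds diluted in DMSO over 12 tubes spanning 100 to 0.05 µg/mL. MIC read from the dilution series.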

SMILES | pIC50 (P388 [1]) | MIC [2] [µM] | pIC50 (P388CPT5) | Ratio [3] | Selectivity index (CEM-SS [4]) | pIC50 (CEM-SS [5]) | CC50 (CEM-SS [6]) [µM] | Ratio (P388 [7]) | Fraction change (P388 [8]) [%] | Activity (P388 [9]) | Whole-cell fluorescence relative to free drug (P388 [10]) | MIC [11] [µM] | MIC (Bacillus cereus) [µM]
CC[C@@]1(O)C(=O)OCc2c1cc1n(c2=O)Cc2cc3ccccc3nc2-1 [CAMPTOTHECIN] | 7.49 | 0.086 (≈ 0.03 µg/mL) | 5.55 | 87.5 | – | – | – | – | – | – | – | – | –
CO[C@H]1[C@H](O)[C@@H](O)[C@H](n2c3c(Cl)cccc3c3c4c(c5c6cccc(Cl)c6[nH]c5c32)C(=O)N(C)C4=O)O[C@@H]1CO | – | – | – | – | 1.6 | 5.31 | 8 | – | – | – | – | – | –
CO[C@H]1[C@H](O)[C@@H](O)[C@H](n2c3ccccc3c3c4c(c5c6ccccc6[nH]c5c32)C(=O)OC4=O)O[C@@H]1CO | – | – | – | – | >1.98 SI | – | – | >3.1 | – | – | – | – | –
COC1C(CO)OC(n2c3ccc(Br)cc3c3c4c(c5c6cc(Br)ccc6[nH]c5c32)C(=O)NC4=O)C(O)C1O (configuration not stated) | 6.59 | – | < 4.82 | – | 4.8 | 7.15 | 0.34 | >58 | 46 | 0.08 | 0.15 | 0.15 (≈ 0.0989 µg/mL) | 19 (≈ 12.5 µg/mL)
CO[C@H]1[C@H](O)[C@@H](O)[C@H](n2c3ccc(Br)cc3c3c4c(c5c6cc(Br)ccc6[nH]c5c32)C(=O)OC4=O)O[C@@H]1CO | – | – | – | – | 1.9 | – | – | 8.3 | – | – | – | – | –
COC1C(CO)OC(n2c3ccc(Br)cc3c3c4c(c5c6cc(Br)ccc6[nH]c5c32)C(=O)N(C)C4=O)C(O)C1O (configuration not stated) | 5.31 | – | < 4.82 | – | 1.3 | 5.93 | 1.49 | >3 | 13 | 0.24 | 0.46 | > 15 | > 74
CO[C@H]1[C@H](O)[C@@H](O)[C@H](n2c3c(Cl)cccc3c3c4c(c5c6cccc(Cl)c6[nH]c5c32)C(=O)NC4=O)O[C@@H]1CO [REBECCAMYCIN] | – | – | – | – | 2 SI | – | – | 8.5 | 29 | 0.81 | 1.29 | – | –
CO[C@H]1[C@H](O)[C@@H](O)[C@H](n2c3ccccc3c3c4c(c5c6ccccc6[nH]c5c32)C(=O)N(C)C4=O)O[C@@H]1CO | 6.17 | – | – | – | 2 | 5.40 | 7.9 | – | – | – | – | – | –
CO[C@H]1[C@H](O)[C@@H](O)[C@H](n2c3ccccc3c3c4c(c5c6ccccc6[nH]c5c32)C(=O)NC4=O)O[C@@H]1CO | – | – | – | – | 5.6 | – | – | >28 | -26 | 0.33 | 0.38 | – | –
